Molecules are shown by their SMILES. Where a SMILES comes first, the peptide text is derived from it. Bridges are numbered along the chain shown (N, C = ends).

The test system of this assay is Human immunodeficiency virus 1. As to the kind of experiment: Antiviral activity against HIV1 RF infected in human CEM-SS cells assessed as inhibition of virus induced cytopathic effect by XTT assay. The settings on record: Human immunodeficiency virus 1, RF. It is filed as functional, organism-based. The procedure, abridged:
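HIV-1RF infection of CEM-SS, a human T-lymphoblastoid cell line, in vitro; inhibition of virus-induced cytopathic effects read out and reported as EC50 in µM.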
In general terms: Cytopathic effects are the visible damage that an infection or toxin causes in cultured cells.
The term EC50 denotes the concentration needed to bring the measured effect to its halfway point. With `CC[C@H](C)[C@@H]1NC(=O)[C@@H]2CSSC[C@@H]3NC(=O)[C@H](C(C)C)NC(=O)[C@H](CCCCN)NC(=O)[C@H](CC(N)=O)NC(=O)[C@H](CCCCN)NC(=O)[C@@H]4CSSC[C@H](NC(=O)[C@H](CO)NC(=O)[C@H](CCC(=O)O)NC(=O)CNC(=O)[C@H](CSSC[C@H](NC(=O)CNC(=O)[C@H](CC(C)C)NC(=O)[C@H](C)NC(=O)[C@H](C)NC(=O)[C@H](CO)NC1=O)C(=O)N[C@@H](CO)C(=O)N4)NC(=O)[C@@H]1CCCN1C(=O)[C@H]([C@@H](C)CC)NC(=O)CNC(=O)[C@H](CC(N)=O)NC(=O)[C@H](CCCNC(=N)N)NC(=O)[C@H](Cc1ccc(O)cc1)NC3=O)C(=O)N[C@@H](C(C)C)C(=O)N[C@@H](Cc1c[nH]c3ccccc13)C(=O)N[C@@H]([C@@H](C)CC)C(=O)N1CCC[C@H]1C(=O)N2` [CIRCULIN A] (cyclo(AALGCSCKNKVCYRNGIPCGESCVWIPCIS); disulfide 5-19, 7-23, 12-28), the EC50 amounted to 50 nM.

Consider `CC[C@H](C)[C@@H]1NC(=O)[C@@H]2CSSC[C@@H]3NC(=O)[C@H](C(C)C)NC(=O)[C@H](CCCCN)NC(=O)[C@H](CC(N)=O)NC(=O)[C@H](CCCCN)NC(=O)[C@@H]4CSSC[C@H](NC(=O)[C@H](CO)NC(=O)[C@H](CCC(=O)O)NC(=O)CNC(=O)[C@H](CSSC[C@H](NC(=O)CNC(=O)[C@H](CC(C)C)NC(=O)[C@H](CC(C)C)NC(=O)[C@H]([C@@H](C)O)NC(=O)[C@H](CO)NC1=O)C(=O)N[C@@H](CO)C(=O)N4)NC(=O)[C@@H]1CCCN1C(=O)[C@H]([C@@H](C)CC)NC(=O)[C@H](C(C)C)NC(=O)CNC(=O)[C@H](CC(N)=O)NC(=O)[C@H](CCCNC(=N)N)NC(=O)[C@H](Cc1ccc(O)cc1)NC3=O)C(=O)N[C@@H](C(C)C)C(=O)N[C@@H](Cc1ccccc1)C(=O)N[C@@H]([C@@H](C)CC)C(=O)N1CCC[C@H]1C(=O)N2` [CIRCULIN B] (cyclo(CGESCVFIPCISTLLGCSCKNKVCYRNGVIP); disulfide 1-17, 5-19, 10-24), for which the EC50 was found to be 50 nM. For the compound `CC[C@H](C)[C@@H]1NC(=O)[C@@H]2CSSC[C@@H]3NC(=O)[C@H](C(C)C)NC(=O)[C@H](CCCCN)NC(=O)[C@H](CO)NC(=O)[C@H](CCCCN)NC(=O)[C@@H]4CSSC[C@H](NC(=O)[C@H](CO)NC(=O)[C@H](CCC(=O)O)NC(=O)CNC(=O)[C@H](CSSC[C@H](NC(=O)CNC(=O)[C@H](C)NC(=O)[C@H](C(C)C)NC(=O)[C@H](CO)NC(=O)[C@H]([C@@H](C)O)NC1=O)C(=O)N[C@@H](CO)C(=O)N4)NC(=O)[C@@H]1CCCN1C(=O)[C@H]([C@@H](C)CC)NC(=O)CNC(=O)[C@H](CC(N)=O)NC(=O)[C@H](CCCNC(=N)N)NC(=O)[C@H](Cc1ccc(O)cc1)NC3=O)C(=O)N[C@@H](C(C)C)C(=O)N[C@@H](Cc1ccccc1)C(=O)N[C@@H]([C@@H](C)CC)C(=O)N1CCC[C@H]1C(=O)N2` [CIRCULIN C] (cyclo(AGCSCKSKVCYRNGIPCGESCVFIPCITSV); disulfide 3-17, 5-21, 10-26), the EC50 amounted to 50 nM.

Take `CC[C@H](C)[C@@H]1NC(=O)[C@H](CO)NC(=O)[C@H]([C@@H](C)O)NC(=O)[C@H](Cc2ccc(O)cc2)NC(=O)[C@@H]2CSSC[C@@H]3NC(=O)[C@H](C(C)C)NC(=O)[C@H](CCCCN)NC(=O)[C@H](CC(N)=O)NC(=O)[C@H](CCC(=O)O)NC(=O)[C@@H]4CSSC[C@H](NC(=O)[C@H](CO)NC(=O)[C@H](CCC(=O)O)NC(=O)CNC(=O)[C@H](CSSC[C@H](NC(=O)[C@H](CC(N)=O)NC(=O)[C@H](Cc5ccccc5)NC1=O)C(=O)N[C@@H](CCCCN)C(=O)N4)NC(=O)[C@@H]1CCCN1C(=O)[C@H]([C@@H](C)CC)NC(=O)[C@H](CCCCN)NC(=O)[C@H](CC(=O)O)NC(=O)[C@H](Cc1cnc[nH]1)NC(=O)[C@H](Cc1ccc(O)cc1)NC3=O)C(=O)N[C@@H](C(C)C)C(=O)N[C@@H](Cc1c[nH]c3ccccc13)C(=O)N[C@@H]([C@@H](C)CC)C(=O)N1CCC[C@H]1C(=O)N2` [CIRCULIN D] (cyclo(CENKVCYHDKIPCGESCVWIPCYTSIFNCK); disulfide 1-17, 6-22, 13-29): the EC50 is 50 nM. The value for `CC[C@H](C)[C@@H]1NC(=O)[C@H](CCCCN)NC(=O)[C@H](CC(=O)O)NC(=O)[C@H](Cc2cnc[nH]2)NC(=O)[C@H](Cc2ccc(O)cc2)NC(=O)[C@@H]2CSSC[C@@H]3NC(=O)[C@@H]4CCCN4C(=O)[C@H]([C@@H](C)CC)NC(=O)[C@H](Cc4c[nH]c5ccccc45)NC(=O)[C@H](C(C)C)NC(=O)[C@@H]4CSSC[C@H](NC(=O)[C@H](CCCCN)NC(=O)[C@H](CSSC[C@H](NC(=O)[C@@H]5CCCN5C1=O)C(=O)NCC(=O)N[C@@H](CCC(=O)O)C(=O)N[C@@H](CO)C(=O)N4)NC(=O)[C@H](CC(N)=O)NC(=O)[C@H](Cc1ccccc1)NC(=O)[C@H](C(C)C)NC(=O)[C@H](CO)NC(=O)[C@H]([C@@H](C)O)NC(=O)[C@H](CC(C)C)NC3=O)C(=O)N[C@@H](CCC(=O)O)C(=O)N[C@@H](CC(N)=O)C(=O)N[C@@H](CCCCN)C(=O)N[C@@H](C(C)C)C(=O)N2` [CIRCULIN E] (cyclo(CENKVCYHDKIPCGESCVWIPCLTSVFNCK); disulfide 1-17, 6-22, 13-29) was 50 nM. The value for `CC[C@H](C)[C@@H]1NC(=O)[C@H](C)NC(=O)[C@H](C)NC(=O)[C@H](CO)NC(=O)[C@H]([C@@H](C)CC)NC(=O)[C@@H]2CSSC[C@@H]3NC(=O)[C@H](C(C)C)NC(=O)[C@H](CCCCN)NC(=O)[C@H](CC(N)=O)NC(=O)[C@H](CCCCN)NC(=O)[C@@H]4CSSC[C@H](NC(=O)[C@H](CO)NC(=O)[C@H](CCC(=O)O)NC(=O)CNC(=O)[C@H](CSSC[C@H](NC(=O)CNC1=O)C(=O)N[C@@H](CO)C(=O)N4)NC(=O)[C@@H]1CCCN1C(=O)[C@H]([C@@H](C)CC)NC(=O)[C@H](C)NC(=O)[C@H](CCCNC(=N)N)NC(=O)[C@H](Cc1ccc(O)cc1)NC3=O)C(=O)N[C@@H](C(C)C)C(=O)N[C@@H](Cc1c[nH]c3ccccc13)C(=O)N[C@@H]([C@@H](C)CC)C(=O)N1CCC[C@H]1C(=O)N2` [CIRCULIN F] (cyclo(AAIGCSCKNKVCYRAIPCGESCVWIPCIS); disulfide 5-18, 7-22, 12-27) was 50 nM; that for `CC[C@H](C)[C@@H]1NC(=O)[C@H](C)NC(=O)[C@H](C)NC(=O)[C@H](CO)NC(=O)[C@H]([C@@H](C)CC)NC(=O)[C@@H]2CSSC[C@@H]3NC(=O)[C@H](C(C)C)NC(=O)[C@H](CCCCN)NC(=O)[C@H](CC(N)=O)NC(=O)[C@H](CCCCN)NC(=O)[C@@H]4CSSC[C@H](NC(=O)[C@H](CO)NC(=O)[C@H](CCC(=O)O)NC(=O)CNC(=O)[C@H](CSSC[C@H](NC(=O)CNC1=O)C(=O)N[C@@H](CO)C(=O)N4)NC(=O)[C@@H]1CCCN1C(=O)[C@H]([C@@H](C)CC)NC(=O)[C@H](C(C)C)NC(=O)CNC(=O)[C@H](CC(N)=O)NC(=O)[C@H](CCCNC(=N)N)NC(=O)[C@H](Cc1ccc(O)cc1)NC3=O)C(=O)N[C@@H](C(C)C)C(=O)N[C@@H](Cc1ccccc1)C(=O)N[C@@H]([C@@H](C)CC)C(=O)N1CCC[C@H]1C(=O)N2` [CYCLOVIOLIN A] (cyclo(AAIGCSCKNKVCYRNGVIPCGESCVFIPCIS); disulfide 5-20, 7-24, 12-29) was 50 nM. The value for `CC(C)C[C@@H]1NC(=O)[C@H](C(C)C)NC(=O)[C@H](Cc2ccc(O)cc2)NC(=O)[C@@H]2CSSC[C@@H]3NC(=O)[C@H]([C@@H](C)O)NC(=O)[C@@H]4CSSC[C@H](NC(=O)[C@H](C)NC(=O)[C@H]([C@@H](C)O)NC(=O)CNC(=O)[C@H](CC(N)=O)NC(=O)[C@H](CCCCN)NC(=O)[C@H](Cc5ccccc5)NC(=O)[C@H](CSSC[C@H](NC(=O)[C@@H]5CCCN5C1=O)C(=O)N[C@@H](Cc1ccccc1)C(=O)N[C@@H]([C@@H](C)O)C(=O)N[C@@H](C(C)C)C(=O)NCC(=O)N4)NC(=O)[C@H](CCC(N)=O)NC(=O)[C@H](CO)NC(=O)[C@H](CO)NC(=O)[C@H]([C@@H](C)O)NC3=O)C(=O)NCC(=O)N[C@@H](CCC(=O)O)C(=O)N[C@@H](CO)C(=O)N2` [CYCLOVIOLIN B] (cyclo(ACGESCYVLPCFTVGCTCTSSQCFKNGT); disulfide 2-16, 6-18, 11-23) was 50 nM. On to `CC[C@H](C)[C@@H]1NC(=O)CNC(=O)[C@H](CC(N)=O)NC(=O)[C@H](CCCNC(=N)N)NC(=O)[C@H](Cc2ccc(O)cc2)NC(=O)[C@@H]2CSSC[C@@H]3NC(=O)[C@@H]4CCCN4C(=O)[C@H]([C@@H](C)CC)NC(=O)[C@H](Cc4ccccc4)NC(=O)[C@H](C(C)C)NC(=O)[C@@H]4CSSC[C@H](NC(=O)[C@H](CO)NC(=O)[C@H](CSSC[C@H](NC(=O)[C@@H]5CCCN5C1=O)C(=O)NCC(=O)N[C@@H](CCC(=O)O)C(=O)N[C@@H](CO)C(=O)N4)NC(=O)CNC(=O)[C@H](C)NC(=O)[C@H](C(C)C)NC(=O)[C@H]([C@@H](C)O)NC(=O)[C@H]([C@@H](C)O)NC(=O)[C@H](CC(C)C)NC3=O)C(=O)N[C@@H](CCCCN)C(=O)N[C@@H](CC(N)=O)C(=O)N[C@@H](CCCCN)C(=O)N[C@@H](C(C)C)C(=O)N2` [CYCLOVIOLIN C] (cyclo(AGCSCKNKVCYRNGIPCGESCVFIPCLTTV); disulfide 3-17, 5-21, 10-26), for which the 50% effective concentration (EC50) was 50 nM.

`CC[C@H](C)[C@@H]1NC(=O)[C@H](C)NC(=O)[C@H](C)NC(=O)[C@H](CO)NC(=O)[C@H]([C@@H](C)CC)NC(=O)[C@@H]2CSSC[C@@H]3NC(=O)[C@H](C(C)C)NC(=O)[C@H](CCCCN)NC(=O)[C@H](CC(N)=O)NC(=O)[C@H](CCCCN)NC(=O)[C@@H]4CSSC[C@H](NC(=O)[C@H](CO)NC(=O)[C@H](CCC(=O)O)NC(=O)CNC(=O)[C@H](CSSC[C@H](NC(=O)CNC1=O)C(=O)N[C@@H](CO)C(=O)N4)NC(=O)[C@@H]1CCCN1C(=O)[C@H](Cc1ccccc1)NC(=O)CNC(=O)[C@H](CC(N)=O)NC(=O)[C@H](CCCNC(=N)N)NC(=O)[C@H](Cc1ccc(O)cc1)NC3=O)C(=O)N[C@@H](C(C)C)C(=O)N[C@@H](Cc1ccccc1)C(=O)N[C@@H]([C@@H](C)CC)C(=O)N1CCC[C@H]1C(=O)N2` [CYCLOVIOLIN D] (cyclo(AAIGCSCKNKVCYRNGFPCGESCVFIPCIS); disulfide 5-19, 7-23, 12-28): the EC50 was found to be 50 nM.

The record behind these values is ChEMBL document CHEMBL1137803, “A novel anti-HIV macrocyclic peptide from Palicourea condensata” (J Nat Prod, 2001).
